SUMO Mot1 rescue: SUMOylation pathway inhibition by Mot1-301 growth rescue; S. cerevisiae Mot1-301 growth rescue, ATP luminescence, 38.5C; percent above DMSO median, 100 means doubled; growth rescue, % at 18.8 µM; 320,000 tested, 1% active; AID 2716;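 active = every valid replicate shows activation above 250% relative to neutral control wells; inactive = the rest, any valid replicate at or below 250%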;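 note: OY570 slx delta 5 strain wells were the positive control but not used for scaling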
IMP-1 inh: blocks Pseudomonas aeruginosa IMP-1 metallo-beta-lactamase; inhibition, % at 5.6 µM; 290,000 tested, 0.45% active; purified IMP-1, nitrocefin hydrolysis, epi-absorbance fluorescence;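 active = inhibition above the mean plus 3 SD of all compounds in the same screening run, cut at about 4.5% in these data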;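 note: 0% = IMP-1 with DMSO and 100% = DMSO wells lacking enzyme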
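System – purified recombinant IMP-1 beta-lactamase · Input – IMP-1 dispensed at 0.2 nM · Timing – 15 min preincubation plus 25 min reaction at 25 °C · Signal – Epi-absorbance fluorescence, 480 nm excitation, 530 nm emission · Measure – percent IMP-1 inhibition derived from blank-referenced optical density · Controls – Enzyme-plus-DMSO low control, enzyme-free DMSO high control · Replication – singlicate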
NALP1 yeast inh: inhibitors of NALP1 inflammasome in yeast; S. cerevisiae NALP1/ASC/caspase-1 growth, X-gal OD620, 72 h; inhibition, % at 10 µM; 280,000 tested, 0.61% active; AID 2071; in the data active = inhibition mostly above about 24%, no sharp cut-off; inactive = mostly below about 32%
DNA FID counter: counter-screen for HCV NS3 helicase inhibitors: DNA intercalator displacement; 290,000 tested, 0.17% active; DNA fluorescent intercalator displacement, fluorescence; inhibition, % at 7.9 µM; AID 1845; in the data active = inhibition above about 37%;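 note: 0% = vehicle and 100% = reference compound; higher means more ethidium bromide displaced from hairpin DNA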
VIM-2 inh: blocks Pseudomonas aeruginosa VIM-2 metallo-beta-lactamase. inhibition, % at 5.6 µM. 290,000 tested, 0.89% active. purified VIM-2, nitrocefin hydrolysis, epi-absorbance fluorescence;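 active = inhibition above the mean of all tested compounds plus 3 SD, cutoff set per screening run, cut at about 7.5% in these data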;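 note: red hydrolysis product quenches plate fluorescence so inhibitors raise well fluorescence; 0% = enzyme with DMSO and 100% = DMSO without enzyme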
SUMO HTRF inh: SUMOylation inhibition; P63279; HTRF SUMOylation assay, SAE1/SAE2 + UBC9, in vitro; inhibition, % at 35 µM; 290,000 tested, 0.36% active; in the data active = inhibition above about 50%, passing the limit was not always enough
Target sequence (P63279 whole entry, looked up): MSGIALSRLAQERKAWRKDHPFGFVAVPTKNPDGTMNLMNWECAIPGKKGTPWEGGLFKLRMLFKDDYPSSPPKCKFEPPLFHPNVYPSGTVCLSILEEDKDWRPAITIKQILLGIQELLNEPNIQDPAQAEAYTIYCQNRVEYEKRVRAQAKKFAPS
The depositor's hits bear a star; nt = no result shown; ! = not confirmed by another sample. Shown are actives, neighbours in structure and some others; about 2.9% of the full set was active somewhere.

SMILES | SUMO Mot1 rescue | IMP-1 inh | NALP1 yeast inh | DNA FID counter | VIM-2 inh | SUMO HTRF inh
O=C(O)CN1C(=O)/C(=C/c2ccc(SCc3ccccc3)o2)SC1=S | nt | 4.7* | 1 | -2 | 4 | nt
Cc1ccc(S(=O)(=O)N2C(=O)CCC2C(=O)NCc2ccco2)cc1 (stereo not drawn) | 7 | -1 | 40* | 1 | -3 | -8
COc1ccc(CNC(=O)COc2cc3c(c4oc(=O)cc(C)c24)CCC(C)(C)O3)cc1OC | 334* | -3 | -3 | -43 | -2 | 6
O=C(c1ccccc1F)N1CCN(C2CCC(c3ccccc3)CC2)CC1 (stereo not drawn) | 282* | -3 | 6 | 0 | -5 | 2
N#Cc1c(NCc2ccccc2)ccnc1Cl | -8 | nt | nt | nt | nt | nt
CN(C)c1ccc(NC(=O)CN2CCN(CC(=O)Nc3ccc(F)cc3)CC2)cc1 | 8 | -4 | 37 | -2 | -2 | -16
COc1ccccc1NC(=O)CSCc1ccc([N+](=O)[O-])cc1 | -18 | -2 | 41* | -4 | 0 | 15
COc1ccc(/C=C/C(=O)O)cc1S(=O)(=O)Nc1ccc2c(c1)OCO2 | -25 | -2 | 2 | 1 | -3 | 10
CCc1ccccc1N(C(=O)c1snc(C(N)=O)c1N)C(C(=O)NCC1CCCO1)c1ccc(C)o1 (stereo not drawn) | 3 | -3 | -23 | -57 | -3 | 4
COc1ccc(CNC(=O)OCCN2CCN(Cc3ccccc3)CCC2=O)cc1 | -5 | -3 | 25 | -13 | -5 | -18
CCc1ccc(/C=C/C(=O)C2C(=O)c3ccccc3C2=O)cc1 | 0 | 1 | 5 | -20 | 1 | 4
CCN(CC)CCN(Cc1cc2cc3c(cc2[nH]c1=O)OCCO3)C(=S)NCCCN(C)C | -1 | -2 | 44* | 2 | -2 | 6
CCn1ccnc1CN(C)Cc1c(C(=O)N2CCCCCCC2)nc2ccc(Cl)cn12 | -19 | -3 | 5 | -14 | -1 | -1
CC(C)CC1NC(=O)N(Cc2cc(=O)n3ccsc3n2)C1=O (stereo not drawn) | 253 | -4 | -6 | 1 | -3 | 3
Cc1noc(C)c1S(=O)(=O)N1CCC(C(=O)NC2CCN(Cc3ccccc3)CC2)CC1 | -2 | -3 | 39* | 2 | -5 | 9
CCOC(=O)C1(CCCc2ccccc2)CCN(C(=O)CCOC)CC1 | 600* | -3 | 2 | -37 | -1 | 8
COCCCN(C(=S)NC(=O)C12CC3CC(CC(C3)C1)C2)c1c(N)n(Cc2ccccc2)c(=O)[nH]c1=O | 3 | -3 | 1 | -28 | -3 | 6
COc1ccc(N=C2SC(CC(=O)Nc3ccccc3)C(=O)N2CCc2ccccn2)cc1 (stereo not drawn) | 356* | -1 | 29 | -21 | -2 | -14
CCS(=O)(=O)N1Cc2ccccc2CC1C(=O)Nc1cccc(S(=O)(=O)N(C)C)c1 (stereo not drawn) | 2 | -2 | -11 | -21 | -3 | 9
Cc1cccc2sc(N(CCCN(C)C)C(=O)c3ccc(C(=O)c4ccccc4)cc3)nc12 | -15 | -4 | 5 | 38* | -3 | -8
COc1cccc(CN(C)CC(=O)Nc2ccccc2N2CCOCC2)c1OC | 6 | -3 | 14 | -22 | -3 | 6
Nc1nnc(/C=C/c2ccccc2Cl)s1 | 8 | -3 | 5 | -6 | -3 | 4
CC(=O)c1ccc(N2CCN(CC(=O)NCc3ccccc3)CC2)cc1 | -10 | 6.5* | 18 | -20 | 1 | 13
CCc1[nH]nc2c1C1(CCN(C(=O)c3ccccc3)CC1)C(C#N)=C(N)O2 | -20 | -9 | 20 | -5 | 11* | 7
NC(=O)CSc1nnc(CCc2nc3ccccc3[nH]2)n1-c1ccccc1 | nt | -3 | nt | -4 | -2 | nt
Cc1ccc(C)c(NC(=O)c2ccc(OCc3c(C)noc3C)cc2)c1 | 4 | nt | nt | nt | nt | nt
Cc1ccc(C)c(S(=O)(=O)N2CCCC2CNC(=O)C(=O)NCC2CCCO2)c1 (stereo not drawn) | -16 | nt | nt | nt | nt | nt
O=C(NC1CCCC1)C1CC(=O)N(c2ccccc2)C1 (stereo not drawn) | 356* | -3 | 9 | -1 | -1 | -1
O=C(COC(=O)C1CC2C=CC1C2)Nc1ccccc1[N+](=O)[O-] (stereo not drawn) | 22 | nt | nt | nt | nt | nt
